Test results: ChEMBL document CHEMBL1926554, “Diarylheptanoids from the seeds of Alpinia katsumadai as heat shock factor 1 inducers” (J Nat Prod, 2011)
Calls of active or inactive are those of the source. No cut-off for these calls is given here.

Key:
NCI-H460 [1] = test: Induction of HSF1 expression in human NCI-H460 cells at 1 uM after 24 hrs by Western blotting relative to control; assay type: functional
Outline: (§1)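 NCI-H460 (human non-small-cell lung cancer) cells treated 24 h. Lysates run on SDS-PAGE, transferred to nitrocellulose, probed with antibodies to HSF1, HSP27 and HSP70, detected by ECL. Band signals normalized to β-actin and compared with untreated cells. Mean ± SD of three independent experiments done in triplicate, p < 0.05 versus untreated.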

NCI-H460 [2] = test: Cytotoxicity against human NCI-H460 cells after overnight incubation by MTT assay; assay type: cell-based
Outline: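 Human non-small-cell lung cancer NCI-H460 cells. Cytotoxicity read by MTT assay. IC50 taken as the concentration (μM) giving 50% inhibition of cell growth.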

NCI-H460 [3] = test: Induction of HSP27 expression in human NCI-H460 cells at 1 uM after 24 hrs by Western blotting relative to control; assay type: functional; outline: as §1
NCI-H460 [4] = test: Induction of HSP70 expression in human NCI-H460 cells at 1 uM after 24 hrs by Western blotting relative to control; assay type: functional; outline: as §1

Row | Structure (SMILES) | fold change (FC) (NCI-H460 [1]) | IC50 (NCI-H460 [2]) | fold change (FC) (NCI-H460 [3]) | fold change (FC) (NCI-H460 [4]) | Activity (NCI-H460 [1]) | Activity (NCI-H460 [3]) | Activity (NCI-H460 [4])
1 | COc1cc(O)c(C(/C=C/CC(O)CCc2ccc(O)cc2)c2ccc(O)cc2)c(O)c1C(=O)/C=C/c1ccccc1 (mixture of isomers) | 1.438 | 47.4 µM | 1.403 | 1.373 |  |  | 
2 | O=C(/C=C/c1ccc(O)cc1)C[C@H](O)CCc1ccccc1 |  |  |  |  | inactive | inactive | inactive
3 | COc1cc(O)c(C(/C=C/CC(O)CCc2ccccc2)c2ccc(O)cc2)c(O)c1C(=O)/C=C/c1ccc(O)cc1 (mixture of isomers) | 1.316 | 45.7 µM | 1.27 | 1.229 |  |  | 
4 | Oc1ccc(CC[C@H](O)C[C@H](O)/C=C/c2ccccc2)cc1 |  |  |  |  | inactive | inactive | inactive
5 | COc1cc(O)c(C(/C=C/CC(O)CCc2ccccc2)c2ccc(O)cc2)c(O)c1C(=O)/C=C/c1ccccc1 (mixture of isomers) | 1.19 | 39.8 µM | 1.25 | 1.313 |  |  | 
6 | CC1=C(O)C(=O)C=C2C1=CC=C1[C@@]2(C)CC[C@@]2(C)[C@@H]3C[C@](C)(C(=O)O)CC[C@]3(C)CC[C@]12C [CELASTROL] | 1.066 | 12.3 µM | 1.216 | 1.371 |  |  | 
7 | CC(=O)O[C@H]1C(=O)[C@@]2(C)[C@H]([C@H](OC(=O)c3ccccc3)[C@]3(O)C[C@H](OC(=O)[C@H](O)[C@@H](NC(=O)c4ccccc4)c4ccccc4)C(C)=C1C3(C)C)[C@]1(OC(C)=O)CO[C@@H]1C[C@@H]2O [PACLITAXEL] |  | 8 µM |  |  |  |  | 
